Measurements published in publication PMC3371134 (Journal of Neurochemistry, 2012).
“Also recorded” adds a separate entry of the source.

Experiments:
calcineurin B (CnB) = test: Yeast two-hybrid; format: binding, mouse; conditions: LexA and VP16 fusions, lacZ reporter, X-gal
How it was run: (§1)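 Mouse coding sequences (from brain cDNA) were cloned as galactose-inducible LexA and VP16 fusions and co-transformed into S260 yeast, selected on glucose Trp−/Ura− plates. Colonies on filters were switched to galactose for induction, then assayed for lacZ with X-gal. Autoactivation was checked against LexA/VP16 control vectors. Blue within 1 h was scored positive; blue at 2–4 h was scored weak.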

centrin 2 (Cetn2) = test: Yeast two-hybrid; format: binding, mouse; conditions: LexA and VP16 fusions, lacZ reporter, X-gal
How it was run: as §1

[1] = system: calmodulin-like 4 (Calml4); test: Yeast two-hybrid; format: binding, mouse; conditions: LexA and VP16 fusions, lacZ reporter, X-gal
How it was run: as §1

calneuron 1 (Caln1) = test: Yeast two-hybrid; format: binding, mouse; conditions: LexA and VP16 fusions, lacZ reporter, X-gal
How it was run: as §1

calmodulin-Sepharose = test: CaM-Sepharose pulldown of Myc-tagged proteins expressed in COS-7 cells; format: binding
How it was run: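 Myc-tagged mouse constructs (from brain cDNA) were expressed in COS-7 cells, grown in DMEM/10% FBS at 37°C and transfected at 80% confluency with 3 μg plasmid. After 48 h, cells were lysed 30 min at 4°C in TX-buffer (50 mM Tris-HCl pH 6.9, 0.5% Triton X-100, protease inhibitors). Cleared lysate was incubated overnight at 4°C with CaM-Sepharose, then washed 3× and detected by SDS-PAGE/anti-Myc (9E10) western blot with ECL.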

B1: Pcp4l1: small neuronal IQ motif protein, 68 amino acids, full length (protein)
chain: MSELNTKTPPAANQASDPEEKGKPGSIKKAEEEEEIDIDLTAPETEKAALAIQGKFRRFQKRKKDSSS
modifications: left off: Myc, end not stated, kept
- interaction with CnB in Y2H (calcineurin B (CnB)): no binding was detected
- interaction with Cetn2 in Y2H (centrin 2 (Cetn2)): no binding was detected
- interaction with Calml4 in Y2H [1]: no binding was detected
- interaction with Caln1 in Y2H (calneuron 1 (Caln1)): no binding was detected
- CaM-Sepharose pulldown, calcium-replete (calmodulin-Sepharose; 5mM CaCl2, TX-buffer pH 6.9, overnight at 4°C, anti-Myc western blot): binds weakly or not at all to CaM; also recorded: interacts poorly with CaM in both low and high calcium conditions
- calcium dependence of CaM binding / overall CaM binding (calmodulin-Sepharose; 5mM CaCl2 or 5mM EGTA, summary in Discussion): little or no binding in either calcium poor or replete conditions
- CaM-Sepharose pulldown, calcium-poor (calmodulin-Sepharose; 5mM EGTA, TX-buffer pH 6.9, overnight at 4°C, anti-Myc western blot): binds weakly or not at all to CaM; also recorded: interacts poorly with CaM in both low and high calcium conditions
